From PubChem
Runt-SMMHC FRET: blocks binding of human RUNX1 Runt domain to CBFb-SMMHC. Q01196+Q13951. Cerulean-Runt/Venus-CBFb-SMMHC FRET ratio 530/480, 1 h. inhibition, % at 20 µM. hit rate 0.74% among 220,000. AID 1434;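 active means mean inhibition across duplicate retests at 20 µM reaching about 50%, limit read from the data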;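 further: 0% = DMSO wells and 100% = wells with excess untagged CBFb-SMMHC; inhibitors lower the FRET ratio by blocking Runt binding to CBFb-SMMHC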
Target sequence (Q01196 whole entry, looked up, the tested form may be a part): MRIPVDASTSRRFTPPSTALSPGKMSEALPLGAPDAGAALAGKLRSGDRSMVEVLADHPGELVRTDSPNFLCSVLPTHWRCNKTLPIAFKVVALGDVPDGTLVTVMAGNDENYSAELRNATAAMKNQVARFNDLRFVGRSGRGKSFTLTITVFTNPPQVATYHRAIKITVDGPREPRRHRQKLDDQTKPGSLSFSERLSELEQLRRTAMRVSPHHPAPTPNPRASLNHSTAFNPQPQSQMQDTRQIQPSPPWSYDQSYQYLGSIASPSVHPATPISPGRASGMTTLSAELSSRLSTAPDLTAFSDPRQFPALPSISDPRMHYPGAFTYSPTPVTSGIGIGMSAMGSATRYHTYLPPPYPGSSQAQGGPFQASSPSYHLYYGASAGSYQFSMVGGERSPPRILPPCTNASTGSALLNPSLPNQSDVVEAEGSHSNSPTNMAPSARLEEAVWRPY
Target sequence (Q13951 whole entry, looked up, the tested form may be a part): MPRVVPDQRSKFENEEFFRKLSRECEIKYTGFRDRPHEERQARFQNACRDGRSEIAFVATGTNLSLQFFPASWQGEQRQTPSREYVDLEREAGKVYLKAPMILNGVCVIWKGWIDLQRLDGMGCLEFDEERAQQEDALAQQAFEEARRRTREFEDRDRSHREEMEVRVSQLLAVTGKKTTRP
Runt-CBFb FRET: blocks binding of human RUNX1 Runt domain to CBFb | Cerulean-Runt/Venus-CBFb FRET ratio 530/480, 1 h | Q01196+Q13951 | hit rate 0.46% among 220,000 | AID 1496 | inhibition, % at 20 µM;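 active means inhibition over about 50% at 20 µM in the single-dose screen, limit read from the data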;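 further: 0% = DMSO wells and 100% = excess unlabeled CBFb competitor control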
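Measured by: fluorescence energy transfer, 422 nm excitation, 530/480 nm emission; Assay system: Cerulean-Runt domain; Medium: Tris pH 7.5 buffer with BSA; Measure: loss of energy transfer signal; Controls: 5 µM unlabeled CBFb as full-inhibition high control; Incubation: protein complex preformed 1 h, compound exposure 1 h, room temperature, dark.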
RanGTP-Imp inh: disruptors of Ran-importin-beta complex formation – biochemical, FRET, CFP-Ran, YFP-importin-beta, homogeneous, primary screen; cell-free CFP-Ran/YFP-importin-beta FRET ratio; inhibition, % (test concentration not listed); hit rate 1.1% among 300,000; AID 2216;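 active means more than half of the replicate wells show a fall in the fluorescence ratio signal beyond about 16%, limit read from the data, passing the limit was not always enough; inconclusive means exactly half of the replicate wells pass the set limit; inactive means fewer than half of replicates pass the limit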;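 further: 0% = DMSO wells and 100% = Ran loaded with GDP instead of GTP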
proKLK7 act: proKLK7 (human) activation, primary screen; activation, % at 7 µM; P49862; hit rate 0.9% among 370,000; purified proKLK7, EDANS-DABCYL substrate fluorescence; 100% is mature enzyme control, 0% vehicle;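 active means activation above the mean of all tested compounds plus 3 SD, computed per campaign excluding outliers beyond control limits, cut at about 13% in these data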
MEX-5 binding: C. elegans MEX-5 TCR-2 RNA binding activity; Q9XUB2; MEX-5/FITC-TCR2 RNA binding, fluorescence polarization; active compounds read low; activity score (negative = inhibition of binding), % at 10 µM; hit rate 0.38% among 300,000;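 active means inhibition past about -25% in most replicates, and total fluorescence under double the plate's negative control median, limit read from the data; inconclusive means replicates evenly split on the limit, or fluorescence at least double controls; inactive means too little inhibition in most replicates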;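 further: 0% = DMSO and -100% = 5 µM competing unlabeled TCR2 RNA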
proKLK7 act conf: confirmation of human kallikrein-7 zymogen activators | purified proKLK7, EDANS-DABCYL substrate fluorescence; scaled: vehicle 0, mature enzyme 100 | hit rate 68% among 3,200 | activation, % at 7 µM | AID 686949 | shares compounds with proKLK7 act;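 active means activation, as change over the incubation, above the mean of all tested compounds plus 3 SD, cut at about 13% in these data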
EDANS-DABCYL int: counter-screen for kallikrein-7 activators: EDANS-DABCYL optical interference; hit rate 80% among 3,200; activation, % at 7 µM; shares compounds with proKLK7 act; EDANS-DABCYL substrate fluorescence interference, no enzyme, 4 h; solvent 0%, active enzyme control 100%;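 active means activation above the all-compound mean plus 3 SD, ignoring values outside control-based bounds, cut at about 4.8% in these data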;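 further: value is the 4 h activation minus the activation read at time zero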
K7 EDANS ctr: counter-screen for kallikrein-7 activators: EDANS-DABCYL interference, dose response; AID 720493; EDANS-DABCYL peptide fluorescence interference, no enzyme; hit rate 20% among 250; shares compounds with proKLK7 act; EC50, µM;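 active means compounds that raise the fluorescence signal in this interference counterscreen, with EC50 at or below 10 µM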;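 further: intact quenched peptide substrate alone read at 355 nm excitation and 520 nm emission; signal is fluorescence gain from T0 to T4 after four hours at room temperature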
* marks the source's active call; other numbers are inactive results; u = inconclusive; x = no result shown. Compounds with a hit are over-represented: about 2.1% of the library has one in this group of screens.

SMILES	Runt-SMMHC FRET	Runt-CBFb FRET	RanGTP-Imp inh	proKLK7 act	MEX-5 binding	proKLK7 act conf	EDANS-DABCYL int	others
COc1ccc2oc(-c3ccco3)cc(=O)c2c1	-5	2	3	57*	1	74*	71*
CCNC(=O)/C(C#N)=C/c1c(N2CCN(c3cccc(Cl)c3)CC2)nc2c(C)cccn2c1=O	x	x	6	1	1	x	x
Cc1c(OC(=O)CNC(=O)OC(C)(C)C)ccc2c3c(c(=O)oc12)CCC3	83*	37	x	418*	x	463*	485*
CC(=O)Nc1ccc(NC(=O)Oc2ccccc2)cc1	-1	-1	0	0	1	x	x
COc1cc2c3nnc(-c4ccc(F)cc4)c-3cn(Cc3ccc(C)cc3)c2cc1OC	-146	-243	-118	-31	u	x	x
COc1ccc(N2CCN(c3nc4c(C)cccn4c(=O)c3/C=C(\C#N)C(N)=O)CC2)cc1	x	x	u	10	1	x	x
CCOC(=O)CC(=O)CSc1nc(C)cc(-c2cccnc2)c1C#N	-8	-2	-5	35*	3	98*	72*	K7 EDANS ctr=5.5*
COc1ccc(-c2cc(C(=O)NCCN3CCOCC3)c3ccccc3n2)cc1	5	-2	-6	15*	1	6	0
COc1ccccc1N1C(=O)C2C(C(=O)c3ccccc3)=NN(c3ccc(Br)cc3)C2C1=O (centres undefined)	76	-201	-157	18*	u	-226	-164
Cc1ccc(NC(=O)Cn2c(/C=C/c3ccccc3)nc3ccccc32)cc1C	0	1	1	29*	-2	49*	43*
CCCc1cc(=O)oc2c3c(cc(OCC(=O)NCCCn4ccnc4)c12)OC(C)(C)CC3	x	x	5	17*	2	-37	-40
N=c1c(C(=O)NCc2ccc(F)cc2)cc2c(=O)n3ccccc3nc2n1Cc1cccnc1	59*	20	181*	26*	u	-6	-8
CC1(NC(=O)Nc2cccc(Br)c2)CCS(=O)(=O)C1 (centres undefined)	x	x	x	1	x	x	x
CC1CCN(C(=O)CN2c3cccc4cccc(c34)S2(=O)=O)CC1	x	x	x	18*	x	9	7.1*
O=C(NCCN1CCOCC1)c1ccc2c(c1)N(Cc1ccccc1)CCS2	4	2	4	21*	4	-48	-47
CN(C)S(=O)(=O)c1cccc(NC(=O)C2CCCN(C(=O)c3ccc(Cl)cc3)C2)c1 (centres undefined)	x	x	x	0	x	x	x
Cc1ccc([C@@H]2C3COCC=C3C(C#N)=C(N)C2(C#N)C#N)o1 (some centres undefined)	-120	-38	-6	13*	-22	53*	50*
Cc1cccc(OCC(=O)Nc2ccc(C(=O)Nc3ccccc3C(=O)O)cc2)c1	x	x	x	0	x	x	x
CCN(CC)CCNC(=O)c1cc2c(s1)-c1ccccc1SC2	x	x	-5	76*	3	57*	55*
COc1cc2c(cc1OC)CN(CC(=O)Nc1ccc(C#N)cc1)CC2	-1	2	8	17*	0	3	0
Cc1nc2ccc(NC(=S)N3CCCC3)cc2nc1C	-25	-6	2	0	-1	x	x
COCCNC(=O)COC(=O)c1cc(-c2ccc(OC)cc2)nc2ccccc12	-3	-5	-2	137*	1	108*	119*
Cc1ccc(N(CC(=O)NCc2ccco2)C(=O)CNS(=O)(=O)c2ccccc2)c(C)c1	x	x	1	0	1	x	x
CCn1c(/C=C/c2cc[n+](C)cc2)nc2ccccc21	x	x	-157	57*	-3	59*	62*
CCOC(=O)CC(=O)CSc1nc(-c2cccnc2)ccc1C#N	-61	-6	-26	84*	-1	286*	286*
SMILES	Runt-SMMHC FRET	Runt-CBFb FRET	RanGTP-Imp inh	proKLK7 act	MEX-5 binding	proKLK7 act conf	EDANS-DABCYL int	others
CCCC(=O)Nc1ccc2nn(-c3ccc(OC)cc3)nc2c1	x	x	-1	18*	0	35*	-4	K7 EDANS ctr=>70
Cc1cc(=O)oc2c(CN3CCCC3)c(O)c(Cl)cc12	x	x	6	46*	-9	62*	72*
O=C(O)C1C2C=CC(C2)C1C(=O)Nc1ccc(Cl)c(Cl)c1 (centres undefined)	x	x	2	0	-1	x	x
Nc1nc(N)c2nc(-c3ccccc3)c(N)nc2n1	56*	26	-1	60*	0	67*	74*
CCOC(=O)CSc1nc(N)c(C#N)c(-c2ccc(OC)cc2)c1C#N	4	4	3	-3	-2	x	x
O=C(CSc1nc2cc3ccccc3cc2[nH]1)Nc1ccc(F)cc1	0	0	4	1	0	x	x
COc1ccc(/C=N/Nc2snc(SC)c2C#N)cc1OC	-3	0	12	16*	-1	-14	-10
CCCCC[C@@H](C)N1C[C@H](COCc2ccccc2)Oc2cc(N3CC[C@H](O)C3)ccc2S1(=O)=O	x	x	x	0	x	x	x
CCCN(CC(=O)Nc1ccccc1OC)C(=O)c1ccc2c(c1)NC(=O)C(C)S2 (centres undefined)	x	x	x	0	x	x	x
Cc1oc2c(C)c3oc(=O)c(CCC(=O)NCCCCCC(=O)O)c(C)c3cc2c1C	x	x	0	21*	3	14*	9.3*	K7 EDANS ctr=>69
C=CCOc1ccc(/C=N/NC(=O)c2c(C)nc3ccc(Cl)cn23)cc1	x	x	2	23*	0	348*	333*
CN(C)c1nnnn1Cc1ccc(Cl)cc1Cl	-2	0	u	1	-1	x	x
O=C1Nc2ccccc2C12Nc1ccccc1-c1nc3ccccc3n12 (centres undefined)	-7	-1	-1	0	1	x	x
Cc1ccc(-n2cc(C(=O)O)c(=O)cc2C)c(C)c1	1	0	-2	0	0	x	x
O=C(O)C1Sc2[nH]c(=O)sc2C2c3cc(Cl)ccc3OC(=O)C12 (centres undefined)	16	24	5	-1	-8	x	x
c1ccc(-c2nc3nc4ccccc4nc3n2CC2CCCO2)cc1 (centres undefined)	2	1	2	18*	0	5	7.8*
Cc1ccccc1NC(=O)OC1CCC12CCC(c1ccccc1)CC2 (centres undefined)	x	x	x	0	x	x	x
O=c1cc(-c2ccco2)oc2ccc(Cl)cc12	-2	0	4	0	0	x	x
Cc1ccc(NC(=O)C2=C(O)c3ccccc3N(C)S2(=O)=O)cc1	1	2	4	51*	x	6	9.3*
NC(=O)c1ccc(Nc2nnc(-c3ccc(O)cc3)c3ccccc23)cc1	0	-2	3	4	0	x	x
N#Cc1nc(-c2cccs2)oc1N1CCOCC1	3	0	2	15*	2	40*	49*
CCN1C(=O)c2cccc3c(S(=O)(=O)NCc4ccccc4)ccc1c23	x	x	x	34*	x	-35	-30
CC(Oc1cc2oc(=O)cc(-c3ccccc3)c2cc1Cl)C(=O)NCC1CCC(C(=O)O)CC1 (centres undefined)	x	x	6	0	-3	x	x
